{
  "source": "ChEMBL document CHEMBL1800034",
  "about": "“A synthetic 7,8-dihydroxyflavone derivative promotes neurogenesis and exhibits potent antidepressant effect” (J Med Chem, 2010)",
  "key": {"[1]": {"tested_on": "Mus musculus", "assay": "Agonist activity at TrkB in C57BL/6J mouse brain assessed as MAPK phosphorylation at 1 mg/kg, po after 1 to 16 hrs by immunoblotting", "assay_type": "functional, organism-based", "set-up": "dose 1 mg/kg", "how_it_was_run": "(§1)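 C57BL/6J mice got a single oral dose of 1 mg/kg. Brains were collected at several time points, about 1 to 16 h after dosing. Lysates were immunoblotted for TrkB phosphorylation and for downstream Akt and MAPK phosphorylation.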"}, "[2]": {"tested_on": "Mus musculus", "assay": "Toxicity in C57BL/6J mouse assessed as pathological changes in testis at 5 mg/kg, po for 3 weeks", "assay_type": "organism-based", "set-up": "dose 5 mg/kg, route oral", "conditions": "in vivo, 504 h", "how_it_was_run": "(§2)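 Mice were dosed orally at 5 mg/kg for 3 weeks, with saline-treated controls. Major organs were examined for pathological changes, and a complete blood count was done.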"}, "[3]": {"assay": "Cytotoxicity at E17 rat primary cortical neurons assessed as cell death at 5 uM by LDH assay", "assay_type": "cell-based", "conditions": "cerebral cortex neuron"}, "[4]": {"biological_target": "BDNF/NT-3 growth factors receptor (Rattus norvegicus) (UniProt Q63604)", "sequence (Q63604 whole entry)": "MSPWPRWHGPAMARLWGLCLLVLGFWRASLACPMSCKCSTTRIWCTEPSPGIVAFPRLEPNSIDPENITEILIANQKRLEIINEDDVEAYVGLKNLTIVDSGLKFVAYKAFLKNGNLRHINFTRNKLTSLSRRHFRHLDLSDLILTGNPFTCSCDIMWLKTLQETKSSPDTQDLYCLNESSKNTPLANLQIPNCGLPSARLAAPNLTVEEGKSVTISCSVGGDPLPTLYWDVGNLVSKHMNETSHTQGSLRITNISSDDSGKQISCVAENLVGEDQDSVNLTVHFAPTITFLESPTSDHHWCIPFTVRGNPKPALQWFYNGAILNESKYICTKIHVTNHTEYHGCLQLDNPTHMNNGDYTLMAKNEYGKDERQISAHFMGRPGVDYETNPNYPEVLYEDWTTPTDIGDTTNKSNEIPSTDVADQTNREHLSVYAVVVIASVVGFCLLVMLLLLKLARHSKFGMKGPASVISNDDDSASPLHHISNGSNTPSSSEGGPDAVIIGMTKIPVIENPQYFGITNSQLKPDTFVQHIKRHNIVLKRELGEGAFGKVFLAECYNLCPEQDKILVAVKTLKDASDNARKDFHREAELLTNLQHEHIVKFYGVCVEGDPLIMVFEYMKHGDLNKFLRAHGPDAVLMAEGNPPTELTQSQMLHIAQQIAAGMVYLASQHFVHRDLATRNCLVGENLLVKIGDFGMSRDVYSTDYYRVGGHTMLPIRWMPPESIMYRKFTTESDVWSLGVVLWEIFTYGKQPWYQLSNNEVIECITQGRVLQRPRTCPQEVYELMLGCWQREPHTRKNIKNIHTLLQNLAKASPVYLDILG", "assay": "Agonist activity at TrkB in E17 rat primary cortical neurons at 500 nM after 30 to 180 mins by immunoblotting", "assay_type": "functional, cell-based", "conditions": "Cerebral cortex neuron", "how_it_was_run": "(§3)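 Rat primary cortical neurons were exposed to 500 nM compound for various times between 5 and 180 min. Lysates were immunoblotted for TrkB, Akt and MAPK phosphorylation.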"}, "[5]": {"biological_target": "BDNF/NT-3 growth factors receptor (Rattus norvegicus) (UniProt Q63604)", "assay": "Agonist activity at TrkB in E17 rat primary rat cortical neurons assessed as AKT phosphorylation at Ser 473 at 10 to 50 nM after 15 mins by titration assay", "assay_type": "functional", "how_it_was_run": "(§4)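 Primary cortical neurons were incubated with graded concentrations, starting at 10 nM, for 15 min. Phospho-Akt Ser473 was measured by sandwich ELISA on 20 µg of lysate. Data come from 2 replicated experiment sets, given as mean ± SEM. Comparisons used one-way ANOVA against control and Student's t-test between compounds.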"}, "[6]": {"biological_target": "BDNF/NT-3 growth factors receptor (Rattus norvegicus) (UniProt Q63604)", "assay": "Agonist activity at TrkB in E17 rat primary cortical neurons at 500 nM after 10 mins by immunoblotting", "assay_type": "functional, cell-based", "conditions": "Cerebral cortex neuron", "how_it_was_run": "as §3"}, "[7]": {"tested_on": "Mus musculus", "assay": "Antidepressant activity in C57BL/6J mouse assessed as decrease in immobility at 5 mg/kg, po administered for 21 days measured last 4 mins of total 6 mins observation time by forced swim test", "assay_type": "functional, organism-based", "set-up": "dose 5 mg/kg", "how_it_was_run": "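Male C57BL/6J mice, 2–3 months old, were gavaged with saline or compound at 5 mg/kg for 21 days. Mice were acclimated to the test room for 2 days. There was no pre-swim. Each mouse swam for 6 min in a 16 cm cylinder of water 14 cm deep at 24 °C. Immobility was scored blind over the last 4 min; mean ± SEM, ANOVA.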"}, "[8]": {"tested_on": "Mus musculus", "assay": "Toxicity in C57BL/6J mouse assessed as pathological changes in heart at 5 mg/kg, po for 3 weeks", "assay_type": "organism-based", "set-up": "dose 5 mg/kg, route oral", "conditions": "in vivo, 504 h", "how_it_was_run": "as §2"}, "[9]": {"tested_on": "Mus musculus", "assay": "Toxicity in C57BL/6J mouse assessed as pathological changes in lungs at 5 mg/kg, po for 3 weeks", "assay_type": "organism-based", "set-up": "dose 5 mg/kg, route oral", "conditions": "in vivo, 504 h", "how_it_was_run": "as §2"}, "[10]": {"biological_target": "BDNF/NT-3 growth factors receptor (Rattus norvegicus) (UniProt Q63604)", "assay": "Agonist activity at TrkB in E16 rat embryonic cortical neurons assessed as inhibition of glutamate-induced caspase 3 activation at 10 nM after 30 mins followed by 16 hrs of 50 uM glutamate-challenge by ELISA", "assay_type": "functional", "how_it_was_run": "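Cortical neurons from E16 rat embryos were pretreated with the indicated compound concentrations for 30 min. They were then challenged with 50 µM glutamate for 16 h. Active caspase-3 in the lysates was measured by ELISA.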"}, "[11]": {"tested_on": "Mus musculus", "assay": "Agonist activity at TrkB in C57BL/6J mouse brain assessed as AKT phosphorylation at 1 mg/kg, po after 1 to 16 hrs by immunoblotting", "assay_type": "functional, organism-based", "set-up": "dose 1 mg/kg", "how_it_was_run": "as §1"}, "[12]": {"tested_on": "Mus musculus", "assay": "Agonist activity at TrkB in C57BL/6J mouse brain assessed as AKT phosphorylation at Ser473 at 1 mg/kg, po after 1 to 16 hrs by immunoblotting", "assay_type": "functional, organism-based", "set-up": "dose 1 mg/kg", "how_it_was_run": "as §1"}, "[13]": {"biological_target": "BDNF/NT-3 growth factors receptor (Rattus norvegicus) (UniProt Q63604)", "assay": "Agonist activity at TrkB in E17 rat primary rat cortical neurons assessed as AKT phosphorylation at Ser 473 at 500 nM after 15 mins by ELISA", "assay_type": "functional"}, "[14]": {"tested_on": "HEK293", "assay": "Cytotoxicity against human HEK293 cells assessed as inhibition of cell proliferation at up to 50 uM by MTT assay", "assay_type": "cell-based"}, "[15]": {"tested_on": "Mus musculus", "assay": "Agonist activity at TrkA in C57BL/6J mouse brain lysate assessed as TrkA phosphorylation at Y794 at 5 mg/kg, po administered for 21 days by immunoblotting", "assay_type": "functional, organism-based", "set-up": "dose 5 mg/kg", "how_it_was_run": "(§5)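 Adult male C57BL/6J mice, 8 per group, dosed orally by gavage once daily for 21 days; saline was the vehicle. Brain lysates were immunoblotted with anti-p-TrkA 794 and anti-p-TrkB 817.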"}, "[16]": {"tested_on": "Mus musculus", "assay": "Toxicity in C57BL/6J mouse assessed as pathological changes in muscle at 5 mg/kg, po for 3 weeks", "assay_type": "organism-based, Muscle tissue", "set-up": "dose 5 mg/kg, route oral", "conditions": "in vivo, 504 h", "how_it_was_run": "as §2"}, "[17]": {"biological_target": "BDNF/NT-3 growth factors receptor (Rattus norvegicus) (UniProt Q63604)", "assay": "Agonist activity at TrkB in E17 rat primary rat cortical neurons assessed as AKT phosphorylation at Ser 473 at 10 nM after 15 mins by titration assay", "assay_type": "functional", "how_it_was_run": "as §4"}, "[18]": {"biological_target": "BDNF/NT-3 growth factors receptor (Rattus norvegicus) (UniProt Q63604)", "assay": "Agonist activity at TrkB in E17 rat primary rat cortical neurons assessed as AKT phosphorylation at Ser 473 at 100 nM after 15 mins by titration assay", "assay_type": "functional", "how_it_was_run": "as §4"}, "[19]": {"tested_on": "Mus musculus", "assay": "Induction of neurogenesis in C57BL/6J mouse hippocampus dentate gyrus assessed as progenitor cell proliferation at 5 mg/kg, po administered for 21 days by DAPI and BrdU staining based fluorescence microscopy", "assay_type": "functional, organism-based", "set-up": "dose 5 mg/kg", "how_it_was_run": "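Adult male C57BL/6J mice were gavaged at 5 mg/kg for 21 days and then given BrdU at 50 mg/kg i.p. Mice were perfused with 4% paraformaldehyde 2 h later. Paraffin sections had citrate antigen retrieval and 2 N HCl treatment, then were stained with anti-BrdU-FITC at 4 °C for 16 h and with DAPI. BrdU-positive cells in the dentate gyrus were counted by fluorescence microscopy.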"}, "[20]": {"tested_on": "HEK293", "assay": "Cytotoxicity against human HEK293 cells assessed as cell death at 50 to 50000 nM after 24 hrs by LDH assay", "assay_type": "cell-based", "conditions": "hek293, 24 h, 50 µM"}, "[21]": {"tested_on": "Mus musculus", "assay": "Neuroprotective activity in TrkB F616A knock in mouse assessed as inhibition of kainic acid-induced caspase 3 activation in brain homogenates at 5 mg/kg, po administered 4 hrs prior to kainic acid challenge measured after 4 days by immunoblotting in presence of TrkB F616A inhibitor 1NMPP1", "assay_type": "functional, organism-based", "set-up": "dose 5 mg/kg", "how_it_was_run": "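TrkB F616A knock-in mice, 2–3 months old, were given 1NMPP1 at 25 µM in drinking water one day beforehand. They were then gavaged with compound at 5 mg/kg, followed 4 h later by kainic acid at 20 mg/kg. Brains were taken 4 days later, homogenized and ultracentrifuged. 40 µg of supernatant was immunoblotted.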"}, "[22]": {"tested_on": "Mus musculus", "assay": "Toxicity in C57BL/6J mouse assessed as pathological changes in kidney at 5 mg/kg, po for 3 weeks", "assay_type": "organism-based", "set-up": "dose 5 mg/kg, route oral", "conditions": "in vivo, 504 h", "how_it_was_run": "as §2"}, "[23]": {"biological_target": "BDNF/NT-3 growth factors receptor (Rattus norvegicus) (UniProt Q63604)", "assay": "Agonist activity at TrkB in E17 rat primary cortical neurons at 500 nM after 5 mins by immunoblotting", "assay_type": "functional, cell-based", "conditions": "Cerebral cortex neuron", "how_it_was_run": "as §3"}, "[24]": {"tested_on": "Mus musculus", "assay": "Agonist activity at TrkB in C57BL/6J mouse brain lysate assessed as TrkB phosphorylation at Y817 at 5 mg/kg, po administered for 21 days by immunoblotting", "assay_type": "functional, organism-based", "set-up": "dose 5 mg/kg", "how_it_was_run": "as §5"}, "[25]": {"tested_on": "Mus musculus", "assay": "Toxicity in C57BL/6J mouse assessed as pathological changes in liver at 5 mg/kg, po for 3 weeks", "assay_type": "organism-based", "set-up": "dose 5 mg/kg, route oral", "conditions": "in vivo, 504 h", "how_it_was_run": "as §2"}, "[26]": {"tested_on": "Mus musculus", "assay": "Toxicity in C57BL/6J mouse assessed as affect on complete blood count analysis at 5 mg/kg, po for 3 weeks", "assay_type": "organism-based", "set-up": "dose 5 mg/kg, route oral", "conditions": "in vivo, 504 h", "how_it_was_run": "as §2"}},
  "note": "The source made the active and inactive calls. No cut-off for these calls is given here.",
  "data": [
    {"smiles": "CN(C)c1ccc(-c2cc(=O)c3ccc(O)c(O)c3o2)cc1", "values": [
      {"measurement": "Activity", "setting": "[1]", "value": "Active"},
      {"measurement": "Activity", "setting": "[2]", "value": "Non-toxic"},
      {"measurement": "Activity", "setting": "[3]", "value": "Non-toxic"},
      {"measurement": "Activity", "setting": "[4]", "value": "inactive"},
      {"measurement": "Activity", "setting": "[5]", "value": "Active"},
      {"measurement": "Activity", "setting": "[6]", "value": "Active"},
      {"measurement": "Activity", "setting": "[7]", "value": "Active"},
      {"measurement": "Activity", "setting": "[8]", "value": "Non-toxic"},
      {"measurement": "Activity", "setting": "[9]", "value": "Non-toxic"},
      {"measurement": "inhibition", "setting": "[10]", "value": "Active"},
      {"measurement": "Activity", "setting": "[11]", "value": "Active"},
      {"measurement": "Activity", "setting": "[12]", "value": "Active"},
      {"measurement": "Activity", "setting": "[13]", "value": "Active"},
      {"measurement": "Activity", "setting": "[14]", "value": "Non-toxic"},
      {"measurement": "Activity", "setting": "[15]", "value": "inactive"},
      {"measurement": "Activity", "setting": "[16]", "value": "Non-toxic"},
      {"measurement": "Activity", "setting": "[17]", "value": "Active"},
      {"measurement": "Activity", "setting": "[18]", "value": "Active"},
      {"measurement": "Activity", "setting": "[19]", "value": "Active"},
      {"measurement": "Activity", "setting": "[20]", "value": "Non-toxic"},
      {"measurement": "inhibition", "setting": "[21]", "value": "inactive"},
      {"measurement": "Activity", "setting": "[22]", "value": "Non-toxic"},
      {"measurement": "Activity", "setting": "[23]", "value": "Active"},
      {"measurement": "Activity", "setting": "[24]", "value": "Active"},
      {"measurement": "Activity", "setting": "[25]", "value": "Non-toxic"},
      {"measurement": "Activity", "setting": "[26]", "value": "Non-toxic"}
    ]}
  ]
}
